ABHD4 inh: ABHD4 (mouse) inhibition, primary FP screen; Q8VD66; purified mABHD4, FP-Rh probe fluorescence polarization; inhibition, % at 8.92 µM; 370,000 tested, 0.54% active; AID 720543;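 active = inhibition exceeding the mean over every tested compound plus 3 SD, cut at about 30% in these data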
Target sequence (Q8VD66 whole entry, looked up): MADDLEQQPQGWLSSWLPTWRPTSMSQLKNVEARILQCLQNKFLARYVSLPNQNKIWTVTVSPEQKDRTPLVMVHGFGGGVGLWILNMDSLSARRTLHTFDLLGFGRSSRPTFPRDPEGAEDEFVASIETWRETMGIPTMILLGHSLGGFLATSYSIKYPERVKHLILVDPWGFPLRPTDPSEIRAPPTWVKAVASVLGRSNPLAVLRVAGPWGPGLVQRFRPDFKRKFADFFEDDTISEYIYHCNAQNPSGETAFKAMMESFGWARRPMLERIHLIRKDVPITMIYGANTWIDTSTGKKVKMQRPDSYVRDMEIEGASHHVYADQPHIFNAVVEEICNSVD
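Test system: mABHD4 protein | Buffer or medium: HEPES pH 7.0 buffer, 150 mM NaCl, 0.01% Pluronic F-127 | Probe or stimulus: FP-Rh fluorescent activity-based probe, added after compound pre-incubation | Timing: Pre-incubation 45 min, probe exposure 60 min, at 25 °C | Technique: Fluorescence polarization, excitation 525 nm, emission 598 nm, BODIPY TMR filters | Repeats: Single well per compound (singlicate)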
HTRA1 inhibitor: inhibitors of human serine peptidase HTRA1; inhibition, % at 5.96 µM; 340,000 tested, 0.5% active; recombinant HTRA1, FP-rhodamine activity-based probe, fluorescence polarization; AID 504803; Q92743; in the data active = inhibition above about 36%
PRMT1 FP inh: blocks human protein arginine methyltransferase 1; inhibition, % at 2.79 µM; 370,000 tested, 1.3% active; Q99873; recombinant PRMT1, activity-based probe fluorescence polarization;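 active = inhibition above about 21% made by adding two undisclosed values, limit read from the data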
Target sequence (Q99873 whole entry, looked up): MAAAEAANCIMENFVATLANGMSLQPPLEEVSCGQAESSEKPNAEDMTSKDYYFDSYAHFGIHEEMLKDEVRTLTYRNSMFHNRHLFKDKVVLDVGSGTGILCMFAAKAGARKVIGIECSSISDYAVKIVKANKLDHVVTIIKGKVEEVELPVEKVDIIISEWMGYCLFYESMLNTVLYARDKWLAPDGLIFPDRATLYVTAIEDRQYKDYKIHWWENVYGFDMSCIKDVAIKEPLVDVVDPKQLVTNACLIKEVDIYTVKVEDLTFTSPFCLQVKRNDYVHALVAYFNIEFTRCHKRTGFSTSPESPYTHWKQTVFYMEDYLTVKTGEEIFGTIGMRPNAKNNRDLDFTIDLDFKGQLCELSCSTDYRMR
SIAE primary: blocks human sialic acid acetylesterase | Q9HAT2 | inhibition, % at 9.66 µM | SIAE FP-Rh probe binding, fluorescence polarization | 370,000 tested, 0.69% active | AID 1053197;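 active = inhibition above a cutoff: mean of compounds within the control limits plus 3 SD of those, cut at about 17% in these data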
TCR CD3 inh: inhibitors of human TCR-CD3 interaction | TAMRA-labeled TCR probe fluorescence, biochemical | inhibition, % at 9.4 µM | 360,000 tested, 0.37% active | AID 651800; in the data active = inhibition above about 19%;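 note: recombinant mutant TCR 2C K166C tagged with TAMRA read by polarization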
SIAE confirm: confirmation of human SIAE inhibitors | SIAE FP-Rh activity-based probe, fluorescence polarization | AID 1117263 | inhibition, % at 9.66 µM | 2,300 tested, 13% active | shares compounds with SIAE primary;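 active = mean inhibition of the replicates above the hit cutoff set in the primary screen, cut at about 17% in these data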;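 note: inhibitors lower polarization as more probe stays unbound to SIAE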
Numbers stand for hits; 0 = inactive; - = no result given. Hits are enriched below; roughly 2.6% of the tested compounds scored in any of these assays.

SMILES | ABHD4 inh | HTRA1 inhibitor | PRMT1 FP inh | SIAE primary | TCR CD3 inh | SIAE confirm
COc1ccc(-c2nc3cccc(C)n3c2NCc2ccco2)cc1OC | 0 | 0 | 0 | 25.1 | 0 | 0
CCN(CC(=O)Nc1c(F)cccc1F)C(=O)CCCc1cccs1 | 0 | 0 | 0 | 0 | 0 | -
CCOc1ccc(C=NNc2ccc(S(=O)(=O)Nc3ccccc3C(=O)O)cc2[N+](=O)[O-])cc1 | - | 0 | - | 0 | - | -
O=S1(=O)CCN(CCc2ccccc2)CC1 | 0 | 0 | 0 | 0 | 0 | -
COCCN1Cc2cc(C(=O)OC)c3c(c2C1=O)c1ccccc1n3S(=O)(=O)c1ccc(C)cc1 | 0 | - | 0 | 0 | 0 | -
CCCCCN(C(=O)CCC(=O)OCC(=O)Nc1cccc(SC)c1)c1c(N)n(CCCC)c(=O)[nH]c1=O | 0 | 0 | 0 | 0 | 0 | -
Cc1ccc(NC2=CC(=O)CC(c3ccco3)C2)c(N)c1 (stereo unspecified) | 0 | 0 | 0 | 0 | 0 | -
CC(C)(C)OC(=O)NCCc1nnc(SCC(=O)c2ccc(Cl)cc2)o1 | 0 | 0 | 0 | 0 | 0 | -
COc1ccc(-c2nc(SCC(=O)NC3CCCC3)c(-c3ccc(OC)cc3)[nH]2)cc1 | 0 | 0 | 0 | 18 | 0 | 0
CC1C2(C)OC(=N)C(C#N)(C(C)O2)C1(C#N)C#N (stereo unspecified) | - | 0 | - | - | - | -
COc1ccc(N(C(=O)C(C)C)S(=O)(=O)c2cccs2)cc1 | 0 | 0 | 0 | 0 | 0 | -
COC(=O)c1ccc(CN2CCCC(C(=O)Nc3cccc(-n4cccn4)c3)C2)cc1 (stereo unspecified) | 0 | 0 | 0 | 0 | 0 | -
Nc1ccc(-n2nc3ccccc3n2)cc1 | 0 | 0 | 0 | 0 | 0 | -
COc1ccc(OCc2cc(C(=O)N3CCCC(O)C3)no2)c2ccccc12 (stereo unspecified) | 0 | 0 | 0 | 17.6 | 0 | 0
Cc1cc(C)c(NS(=O)(=O)c2c(C(=O)N3CCOCC3)c(C)n(C)c2C)c(C)c1 | 0 | 0 | 0 | 18.1 | 0 | 0
Cc1ccc(S(=O)(=O)c2cc(Nc3ccccc3)ccc2O)cc1 | 0 | 0 | 0 | 0 | 0 | -
CCOc1ccc(/C=N/NC(=O)c2cc3c(OC)cc(OC)c(OC)c3[nH]2)cc1 | 0 | 0 | 0 | 30.6 | 0 | 17.4
CCN(C(=O)CSc1nnc(-c2ccccc2OC)n1N)c1c(N)n(Cc2ccccc2)c(=O)[nH]c1=O | 0 | 0 | 0 | 0 | 0 | -
CCOc1ccc(-n2c(C)cc(/C=N/NC(=O)C(N)=O)c2C)cc1 | 0 | 0 | 0 | 20 | 0 | 0
O=C(CSc1nnc(CNC(=O)c2ccco2)o1)Nc1ccc(F)cc1 | 0 | 0 | 0 | 0 | 0 | -
COc1cccc(C(=O)OC(C)C(=O)Nc2ccc3c(c2)OCO3)c1 (stereo unspecified) | 0 | 0 | 0 | 19 | 0 | 0
O=C1O[C@@H](c2ccc(O)cc2)Cc2cccc(O)c21 | 0 | 0 | 0 | 0 | 0 | -
CN(C)/C=C(\C(=O)c1ccccc1)c1nnnn1-c1ccc(F)cc1 | 0 | 0 | 0 | 0 | 0 | -
CC(C)c1nnc(NC(=O)CCC(=O)NCc2ccc(F)cc2)s1 | 0 | 0 | 0 | 0 | 0 | -
O=C(OC12CCCN(C1)/C(=C/c1ccc(Cl)cc1)C2)C1CCCCC1 (stereo unspecified) | 0 | - | 0 | 18 | - | 0
SMILES | ABHD4 inh | HTRA1 inhibitor | PRMT1 FP inh | SIAE primary | TCR CD3 inh | SIAE confirm
NNC(=O)c1sc2nc(N3CCOCC3)c3c(c2c1N)CCCC3 | 0 | - | 0 | 17.9 | 0 | 0
O=C(CCCc1nc2ccccc2s1)Nc1ccccc1 | 0 | 0 | 0 | 0 | 0 | -
CC1(C(=O)Nc2ccccc2)CCN1C(=O)CCc1ccc(Cl)cc1Cl (stereo unspecified) | 0 | - | 0 | 18.9 | 0 | 0
OC(c1ccccc1)(c1ccccc1)C1CCN(CCCOc2ccc(-c3ccncc3)cc2)CC1 | 0 | - | 0 | 0 | 0 | -
Cc1ccc(Nc2nnc(SCC(=O)Nc3ccccc3[N+](=O)[O-])s2)cc1 | 0 | 0 | 0 | 25 | 0 | 0
COc1cc(C(=O)N/N=C/c2cn(Cc3ccccc3)c3ccccc23)ccc1O | 0 | 0 | 0 | 25.1 | 0 | 0
CCC(=O)Nc1ccc(NC(=S)NC(=O)/C=C/c2ccco2)cc1 | 0 | 0 | 0 | 0 | 0 | -
Cc1cccc(CCNC(=O)C2CCC(=O)N(Cc3ccccc3F)C2)n1 (stereo unspecified) | 0 | 0 | 0 | 0 | 0 | -
Cc1ccc(OCC(=O)NNC(=S)NC(=O)c2ccc(Br)o2)c(C)c1 | 0 | 0 | 0 | 0 | 0 | -
CCC(CC)c1nnc(NC(=O)CS(=O)(=O)c2ccccc2)s1 | 0 | 0 | 0 | 25.9 | 0 | 0
O=C(Nc1cccc(-c2csc(Nc3ccc(Cl)cc3)n2)c1)c1cc([N+](=O)[O-])cc(C(F)(F)F)c1 | 0 | 0 | 0 | 29 | 0 | 0
CC(C)c1ccc(NC(=O)CCc2ccccc2)cc1 | 0 | 0 | 0 | 0 | 0 | -
CN(Cc1ccccc1)C(=O)c1cccc(NC(=O)Cc2cccc(NC(=O)C3CCN(C(=O)c4ccccc4)CC3)c2)c1 | 0 | 0 | 0 | 0 | 0 | -
CCO/C=C/C(O)(CNC(=O)c1ccc(C(C)(C)C)cc1)C(F)(F)F (stereo unspecified) | 0 | 0 | 0 | 60 | 0 | 0
O=C(Nc1cccc(-c2csc(Nc3ccccc3)n2)c1)c1cc([N+](=O)[O-])cc(C(F)(F)F)c1 | 0 | 0 | 0 | 32 | 0 | 0
O=C1Nc2ccccc2-c2nnnn2C1N1CCCC1 (stereo unspecified) | 0 | - | 0 | 0 | 0 | -
COc1cc(C(=O)Nc2scc(-c3ccc(C)cc3)c2C(=O)O)cc(OC)c1OC | 0 | 0 | 0 | 41 | 0 | 35
O=C(O)c1ccccc1NS(=O)(=O)c1ccc(NN=Cc2ccccc2F)c([N+](=O)[O-])c1 | 0 | 0 | 0 | 0 | 0 | -
CCOC(=O)c1c(C)[nH]c(C(=O)OCC(=O)Nc2cc(C)nn2-c2ccccc2)c1C | 0 | 0 | 0 | 18 | 0 | 0
O=C(Nc1nc2ccccc2[nH]1)C12CC3CC(CC(C3)C1)C2 | 0 | 0 | 0 | 17.5 | 0 | 0
Cc1cc(C)nc(/N=C(\N)Nc2ccc3c(c2)OCCO3)n1 | 0 | 0 | 0 | 18 | 0 | 0
C=C1C(=O)[C@]23C[C@H]1CCC2[C@@]1(C)C(C[C@@H]3O)[C@](C)(C(=O)OC)CC[C@@H]1O (stereo partly specified) | 0 | - | 0 | 0 | 0 | -
COc1ccc(CCC(=O)OCC(=O)NCc2ccc(OC)c(OC)c2)cc1OC | 0 | 0 | 0 | 0 | 0 | -
O=C1CCCC(O)=C1N=Nc1c(Cl)cc(Cl)cc1Cl | 0 | 0 | 0 | 20.8 | 0 | 0
CSc1cccc(NC(=S)N(CCN(C)C)C(C)c2ccncc2)c1 (stereo unspecified) | 0 | 0 | 0 | 23 | 0 | 0
Fc1ccccc1OCCCCN1CCCCC1 | 0 | 0 | 0 | 0 | 0 | -
Nc1ccccc1NC1=CC(=O)CC(c2ccco2)C1 (stereo unspecified) | 0 | 0 | 0 | 19 | 0 | 0
COc1ccc(-c2nn(-c3ccccc3)cc2/C=N/Nc2ccc3ccccc3n2)cc1OC | 0 | 0 | 0 | 18.6 | 0 | 0
CC(C)NC(=O)c1ccc(N2CCOCC2)nc1 | 0 | 0 | 0 | 19 | 0 | 0
CC(C)[C@H](NC(=O)C1CC(=O)N(c2ccc3c(c2)OCCO3)C1)C(=O)NC1CCCC1 (stereo partly specified) | 0 | 0 | 0 | 0 | 0 | -

Assay outcomes (PubChem)
